Reference: ChEMBL document CHEMBL4402547, “Synthesis and Pharmacological Characterization of Conformationally Restricted Retigabine Analogues as Novel Neuronal Kv7 Channel Activators” (J Med Chem, 2020)

How the values were obtained:
[1] = target: T1, Potassium voltage-gated channel subfamily KQT member 3 (Homo sapiens, UniProt O43525); assay: Activation of human Kv7.3 expressed in CHO cells assessed as increase in channel current amplitude by whole cell patch clamp electrophysiology assay; type: cell-based
T1 sequence (O43525 whole entry): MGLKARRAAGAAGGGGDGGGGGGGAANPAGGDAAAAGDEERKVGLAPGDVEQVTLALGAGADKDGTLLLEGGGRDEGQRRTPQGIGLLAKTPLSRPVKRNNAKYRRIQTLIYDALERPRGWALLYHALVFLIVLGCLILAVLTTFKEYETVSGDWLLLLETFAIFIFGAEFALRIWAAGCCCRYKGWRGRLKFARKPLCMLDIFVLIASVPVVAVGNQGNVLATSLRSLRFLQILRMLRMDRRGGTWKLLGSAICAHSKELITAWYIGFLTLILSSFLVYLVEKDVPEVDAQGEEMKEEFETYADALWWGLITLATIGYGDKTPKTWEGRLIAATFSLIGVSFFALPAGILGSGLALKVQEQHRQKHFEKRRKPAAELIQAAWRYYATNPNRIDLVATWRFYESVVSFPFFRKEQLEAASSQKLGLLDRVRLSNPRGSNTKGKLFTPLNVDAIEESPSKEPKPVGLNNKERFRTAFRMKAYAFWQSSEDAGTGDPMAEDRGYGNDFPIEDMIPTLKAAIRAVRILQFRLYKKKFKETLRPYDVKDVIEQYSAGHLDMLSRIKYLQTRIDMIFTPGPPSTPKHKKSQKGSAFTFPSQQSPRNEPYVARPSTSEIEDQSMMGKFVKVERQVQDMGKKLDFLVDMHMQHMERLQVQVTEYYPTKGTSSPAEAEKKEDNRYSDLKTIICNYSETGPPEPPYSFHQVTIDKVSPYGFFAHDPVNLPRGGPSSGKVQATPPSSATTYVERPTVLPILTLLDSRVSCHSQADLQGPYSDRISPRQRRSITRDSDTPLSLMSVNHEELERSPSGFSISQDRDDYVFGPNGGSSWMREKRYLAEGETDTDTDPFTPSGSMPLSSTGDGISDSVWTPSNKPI

[2] = Photostability of compound in pH 7.4 buffer assessed as retention time of metabolite incubated for 6 hrs under visible light irradiation by HPLC/MS analysis
[3] = Photostability of compound in pH 7.4 buffer assessed as compound degradation at 100 ug/ml incubated for 6 hrs under UV-irradiation at wavelength of 365 and 264 nm by HPLC analysis
Procedure, shortened: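 Compound from DMSO stock diluted in pH 7.4 buffer to final 1 mM, 10 μM or 1 μM in 1 cm quartz cells, held at 37°C under UV lamp (365 and 264 nm) or artificial daylight D65 lamp; dark controls in foil at 37°C. Aliquots taken at set intervals; loss of parent by HPLC (C18, TFA water/acetonitrile gradient, 254 nm).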

[4] = Photostability of compound in pH 7.4 buffer assessed as formation of 4-fluorobenzaldehyde incubated for 6 hrs under visible light irradiation by GCMS analysis

In the case of `CC(C)(C)CC(=O)Nc1ccc2c(ccn2Cc2ccc(C(F)(F)F)cc2)c1`, the EC50 [1] is reported as 920 nM.
In the case of `CCOC(=O)Nc1ccc(NCc2ccc(F)cc2)cc1N` [EZOGABINE], the Retention time [2] is reported as 5.98 min, the Drug degradation [3] is reported as 5% and the Drug metabolism [4] is reported as “Metabolite detected”.
